Compounds with a hit are over-represented: about 0.7% of the library has one in this group of screens.
procasp3 activ – activators of human procaspase-3 D3A mutant, primary screen, biochemical, absorbance, PC-3 D3A mutant, single concentration; recombinant procaspase-3 D3A, Ac-DEVD-pNA absorbance 405 nm; activation, % at 8.5 µM; hit rate 0.11% among 330,000; AID 463141, 2010;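 active = activation above the mean of all tested compounds plus 3 SD, cut at about 21% in these data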;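 note: 0% = DMSO alone and 100% = DMSO wells spiked with extra 5 µM PC-3 D3A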
Target sequence (P42574 whole entry D9A/D28A/D175A): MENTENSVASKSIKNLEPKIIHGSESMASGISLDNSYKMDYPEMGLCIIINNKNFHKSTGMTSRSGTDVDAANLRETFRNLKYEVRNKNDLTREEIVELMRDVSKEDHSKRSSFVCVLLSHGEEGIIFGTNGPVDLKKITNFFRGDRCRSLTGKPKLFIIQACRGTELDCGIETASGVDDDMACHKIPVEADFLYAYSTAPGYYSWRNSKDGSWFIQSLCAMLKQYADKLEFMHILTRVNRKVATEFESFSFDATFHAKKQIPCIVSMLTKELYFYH
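Technique: 405 nm absorbance of p-nitroaniline, reads at 0 and 120 min; Test system: Procaspase-3 D3A mutant; Incubation: 1 h enzyme-compound preincubation, then 2 h substrate reaction, 25 °C; Repeats: singlicate, each compound tested once; Benchmarks: low control DMSO wells, high control DMSO plus 5 µM PC-3 D3A.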
procasp7 counter – procaspase-7 activators, primary screen, counter-screen for procaspase-3 activator project, biochemical, absorbance, HTS, human; AID 463210, 2010; activation, % at 8.5 µM; recombinant procaspase-7, Ac-DEVD-pNA absorbance 405 nm; D23A/D198A/D206A triple mutant, cannot self-cleave; scale: DMSO 0, 5 µM enzyme 100; hit rate 0.093% among 330,000;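 active = percent activation above the screen-wide mean plus 3 SD, cut at about 25% in these data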
Target sequence (P55210 whole entry D23A/D198A/D206A): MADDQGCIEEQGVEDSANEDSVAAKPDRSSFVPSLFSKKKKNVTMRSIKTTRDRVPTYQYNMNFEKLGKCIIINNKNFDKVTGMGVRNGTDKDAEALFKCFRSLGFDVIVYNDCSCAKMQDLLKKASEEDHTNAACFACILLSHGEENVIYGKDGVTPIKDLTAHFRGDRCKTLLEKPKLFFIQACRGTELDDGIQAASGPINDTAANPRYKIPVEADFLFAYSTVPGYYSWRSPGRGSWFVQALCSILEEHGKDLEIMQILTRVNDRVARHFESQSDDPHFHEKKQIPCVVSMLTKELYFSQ
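signal = Epi-absorbance of released pNA at 405 nm, two timepoints | assay system = Uncleavable procaspase-7 mutant enzyme | reagent = Ac-DEVD-pNA substrate, 400 µM as added | times = 1 h enzyme–compound preincubation and 2 h substrate reaction, both 25 °C | benchmarks = low DMSO alone, high DMSO plus 5 µM PC-7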
GAA850 FXN act – FXN promoter activators, primary screen, cell-based, luciferase luminescence, HEK293 lucGAA850; HEK293 lucGAA850 FXN promoter luciferase reporter, 24 h; percent of 10 µM SAHA response; activation, % at 6 µM; hit rate 0.56% among 360,000; AID 540364, 2011;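 active = activation above the average of all compounds screened plus 3 SD, cutoff fixed separately per campaign, cut at about 7.5% in these data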;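 note: 0% = DMSO wells and 100% = 10 µM SAHA wells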
GAA30 FXN cntr – GAA30 FXN promoter activators, confirmation, counter-screen for GAA850 frataxin promoter activator project, cell-based, luminescence, HEK293, lucGAA30, triplicate; activation, % at 6 µM; HEK293 lucGAA30 FXN promoter luciferase, 24 h; DMSO = 0%, 5 µM ipriflavone = 100%; shares compounds with GAA850 FXN act; hit rate 66% among 1,900;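 active = mean activation above the mean of solvent-only control wells plus 3 SD, cut at about 22% in these data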;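 note: counterscreen of GAA850 promoter hits where activity marks nonselective or luminescence artifacts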
FXN GAA850 conf – FXN GAA850 promoter activators in reporter cells, confirmation, cell-based, luminescence, HEK293 lucGAA850, triplicate; shares compounds with GAA850 FXN act; activation, % at 6 µM; HEK293 lucGAA850 FXN promoter luciferase reporter, 24 h; 100% = activation by SAHA; hit rate 86% among 1,900;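 active = mean activation above a set limit taken from the primary screen, cut at about 8% in these data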;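 note: 0% = DMSO wells and 100% = 10 µM SAHA wells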
* = called active by the depositor; x = no result shown.

SMILES	procasp3 activ	procasp7 counter	GAA850 FXN act	GAA30 FXN cntr	FXN GAA850 conf
COc1ccc(C(C)(C)C)cc1NC(=O)c1cc(S(=O)(=O)N(C)C)ccc1N1CCCC1	-4	-3	15*	-3	9.3*
COc1ccc(NC(=O)C2CCCN2S(=O)(=O)c2ccc3c(c2)CCC(=O)N3)cc1 (stereo unspecified)	6	12	0	x	x
Cc1ccn2cc(-c3cccc(NC(=O)C(C)C)c3)nc2c1	16	0	4	x	x
CCN(CC)C(=O)C1=C(C)N(Cc2ccc(OC)cc2)C(=O)C(CC(=O)NC2CC2)C1 (stereo unspecified)	x	x	0	x	x
COc1ncnc2sc(-c3ccccc3)cc12	7	8	9.0*	106*	37*
CCn1c(SCC(=O)Nc2ccc(OC)c(S(=O)(=O)N3CCCCC3)c2)nnc1C1CC1	x	x	2	x	x
Cc1ccc(NC(=O)c2oc3ccccc3c2NC(=O)C2CCCO2)cc1C (stereo unspecified)	1	1	8.0*	106*	38*
CCc1nn(C(CC)C(=O)NCc2cccs2)c(=O)c2cc3occc3n12 (stereo unspecified)	4	1	2	x	x
Cc1ccccc1Nc1nc(N)nc(-c2oc3ccccc3c2C)n1	0	13	8.6*	101*	52*
CCC(C(=O)Nc1ccc2[nH]ncc2c1)c1ccccc1 (stereo unspecified)	-3	-8	-2	x	x
CCCCn1c(SCc2ccc(Cl)cc2)nc2c1c(=O)[nH]c(=O)n2C	-12	-5	8.9*	1	10*
O=C(NC(=S)Nc1ccc(N2CCCC2)cc1)c1ccccc1[N+](=O)[O-]	-1	10	8.8*	53*	13*
CC(/C=C/c1ccccc1)=N/O	-1	8	0	x	x
c1ccc(-c2noc(CSc3nnc(Cc4cccs4)n3-c3ccccc3)n2)cc1	1	5	-1	x	x
O=C(COC(=O)c1cccc(OC(F)F)c1)NCC1CCCO1 (stereo unspecified)	3	4	2	x	x
O=C(CN1CCN(Cc2cccc(F)c2)CC1)Nc1ccccc1F	7	9	0	x	x
CN(C)C(=O)COc1ncnc2sc(-c3ccccc3)cc12	-4	-10	5	x	x
CC(=O)N(c1cc(C)ccc1C)c1ccccc1[N+](=O)[O-]	x	x	-1	x	x
C=CCn1c(-c2csc(-c3ccc(OC)c(OC)c3)n2)n[nH]c1=S	-3	-39	7.6*	6	11*
COc1ccc([C@@H]2[C@@H]3C(=O)N(C(C)(C)C)C(=O)[C@@H]3[C@]3(CC(C)C)C(=O)N(c4ccc(C(F)(F)F)cc4)C(=O)N23)cc1	4	7	2	x	x
Nc1cc(N)nc(SCC(=O)NCc2ccc3c(c2)OCO3)n1	-11	-22	1	x	x
O=C(CCCCCNC(=O)N1CCn2c1nc1ccccc12)N[C@@H](Cc1ccccc1)C(=O)O	0	7	0	x	x
CN(C)c1nc(C=C(C#N)C#N)c(Cl)n1-c1ccc(F)cc1	x	x	11*	-57	33*
CN(C)CCNC(=O)c1cccc2ccc(-c3ccc(-c4ccccc4)cc3)nc12	x	x	1	x	x
O=C(Cc1ccc(-c2ccccc2)cc1)Nc1ccccn1	6	-5	3	x	x
SMILES	procasp3 activ	procasp7 counter	GAA850 FXN act	GAA30 FXN cntr	FXN GAA850 conf
CC(C)Oc1ccc(C2CC(=O)N(c3cccc(/C=C/C(=O)O)c3)C2=O)cc1 (stereo unspecified)	-10	12	1	x	x
Cc1ccc(-c2nc(Nc3ccccc3)n[nH]2)cc1	6	-1	7.7*	112*	38*
CCc1cccc2c(C(=O)CCl)c[nH]c12	-4	0	8.2*	31*	21*
Cc1ccc(F)cc1NC(=O)CSc1n[nH]c(N)n1	11	2	0	x	x
O=C(Nc1nnc(C2CCCCC2)s1)c1cccs1	3	-2	7.8*	95*	27*
Cc1ccc(-c2nnc3c4ccccc4c(C)nn23)cc1S(=O)(=O)N1CCN(CCO)CC1	1	6	7.6*	32*	17*
COc1ccc(C(=O)Nc2ccccc2C(=O)N/N=C/c2ccccn2)cc1OC	-5	2	10*	-110	-32
O=c1c2ccccc2sc2ccc(C#CC3(O)CCCCC3)cc12	2	-8	-15	x	x
COc1ccc(-c2noc(-c3ccoc3C)n2)cc1OC	-5	-2	7.8*	96*	33*
c1cnn(Cc2cnc(N3CCOCC3)s2)c1	-1	4	1	x	x
COc1ccc(CCN(C)C2CCCN(C(=O)c3sccc3C)C2)cc1OC (stereo unspecified)	3	8	1	x	x
CC(C)(C)NCCCCOc1ccccc1F	0	5	-2	x	x
CC(=O)Nc1ccc(NC(=O)C2CCC(N3C(=O)C4C5C=CC(C6CC56)C4C3=O)CC2)cc1 (stereo unspecified)	-1	13	0	x	x
Clc1ccc(C=NN2CCCCCC2)cc1Cl	x	x	3	x	x
COCc1nnc(NC(=O)C2CC(=O)N(CCc3ccc(F)cc3)C2)s1 (stereo unspecified)	4	-7	0	x	x
CC(C)(C)NC(=O)CN(C(=O)C(=O)Nc1ccc2c(c1)OCCO2)C(C)(C)C	7	3	1	x	x
Fc1cccc(/C=N/Nc2ccccn2)c1	5	4	7	x	x
COc1ccccc1[C@@H]1C(c2cccc(C)c2)=NN(c2ccc(Br)cc2)[C@H]1C(=O)N1CCOC1=O	17	20	1	x	x
Cc1cn(CC(=O)NCCc2ccccn2)c(=O)[nH]c1=O	x	x	-2	x	x
O=C(Cn1cc2c(n1)CCCC2)NCc1cccc(Cl)c1	1	4	-3	x	x

Compound activity from PubChem BioAssay.
